Assay results published in ChEMBL document CHEMBL1240520, “Synthesis of heterocycle-based analogs of resveratrol and their antitumor and vasorelaxing properties” (Bioorg Med Chem, 2010).
Calls of active or inactive are those of the source. The rule behind the calls is not given here.

Tests used:
MDA-MB-231 = assay: Antitumor activity against human MDA-MB-231 cells after 6 days by SRB assay; assay type: functional, cell-based; settings: MDA-MB-231, 144 h
Summary of the method: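 MDA-MB-231 cells in DMEM with 5% FBS, 37 °C, 5% CO2, seeded 1.3 × 10³ cells/well and adhered 24 h; treated 0.25 to 64 µM (five wells per treatment, vehicle EtOH or DMSO) for 6 days. TCA-fixed, SRB-stained, OD 540 nm. Proliferation index = OD at day 6 / OD at time zero; IC50 from means of three independent experiments.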

Aorta [1] = assay: Vasorelaxant activity in Wistar rat aortic rings assessed as reduction in KCL-induced contractile tone; assay type: functional, tissue-based
Summary of the method: (§1)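 Endothelium-denuded thoracic aortic rings from male normotensive Wistar rats (250–350 g), equilibrated 60 min, precontracted with KCl 30 mM. Compounds added cumulatively at threefold increasing concentrations up to 30 µM. Efficacy is the maximal relaxation, or the response at 30 µM, as % of KCl tone. pIC50 is −log molar concentration halving tone, not calculated below 50% efficacy; mean ± SE, 5–10 experiments.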

Aorta [2] = assay: Vasorelaxant activity in Wistar rat aortic rings assessed as reduction in KCL-induced contractile tone at 30 uM; assay type: functional; summary of the method: as §1
Aorta [3] = assay: Vasorelaxant activity in Wistar rat aortic rings assessed as reduction in KCL-induced contractile tone in presence of tetraethylammonium chloride; assay type: functional, tissue-based

| SMILES | IC50 (MDA-MB-231) | IC50 (Aorta [1]) | Emax at 30 µM (Aorta [2]) | Activity (Aorta [3]) |
| --- | --- | --- | --- | --- |
| Oc1cc(O)cc(-c2nc3ccc(O)cc3s2)c1 | 19.4 µM | 12 µM | 88.2% | Active |
| Oc1ccc(/C=C/c2cc(O)cc(O)c2)cc1 [RESVERATROL] |  | 6.92 µM | 83% | inactive |
| Oc1ccc(-c2nc3c(O)cc(O)cc3s2)cc1 | > 100 µM | 12.6 µM | 80.6% | inactive |
| Oc1cc(O)cc(-c2cc3cc(O)ccc3o2)c1 | 46.1 µM | 15.5 µM | 77.2% | inactive |
| O/N=C/c1ccc(-c2cc(O)cc(O)c2)cc1O [SALICYLALDOXIME] |  |  |  | Active |
| Oc1cc(O)cc(-c2cc3ccc(O)cc3nc2Cl)c1 | 47.4 µM | 15.8 µM | 84.6% | inactive |

More lines, main results first:

| IC50 (MDA-MB-231) | IC50 (Aorta [1]) | SMILES | Emax at 30 µM (Aorta [2]) | Activity (Aorta [3]) |
| --- | --- | --- | --- | --- |
| 17.4 µM |  | Oc1cc(O)cc(-c2cnc3cc(O)ccc3c2)c1 | 17.2% |  |
|  | 12.9 µM | Oc1cc(O)cc(-c2ccc3cc(O)ccc3c2)c1 | 78.5% | inactive |
| 18.1 µM | 15.5 µM | Oc1cc(O)cc(-c2nc3cccc(O)c3s2)c1 | 76.8% | inactive |
| 67.6 µM |  | Oc1ccc(-c2nc3cc(O)cc(O)c3s2)cc1 | 39.6% | inactive |
